From ChEMBL document CHEMBL4610117 (J Med Chem, 2020)
The source made the active and inactive calls. The calls are words filed in the database; no cut-off is given here.

What was measured:
HT-29 [1] = test: Antiproliferative activity against human HT-29 cells assessed as reduction in cell viability measured after 4 days by crystal violet staining based assay; assay type: functional; settings: HT-29, 96 h
Procedure, shortened: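 Cells plated at 2000 (HT-29) or 3000 (LoVo) per point in DMEM/Ham's F12 with 2 mM L-glutamine and 10% FCS. After 24 h adherence, compounds were added at 0.001–10 μM (0.1% DMSO final) and incubated continuously for 4 d at 37 °C. Cells were glutaraldehyde-fixed, stained with crystal violet and read at 595 nm.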

[2] = Selectivity ratio of IC50 for inhibition of PI3K/AKT/mTOR signaling pathway in human MCF7 cells to IC50 for inhibition of ATR in human HT-29 cells
[3] = target: T1, Serine/threonine-protein kinase ATR (Homo sapiens, UniProt Q13535); test: Inhibition of 5'-TAMRA-labeled tracer 3',6'-bis(dimethylamino)-N-(4-{[2(1H-indol-4-yl)-6-(morpholin-4-yl)-pyrimidin-4-yl]amino}butyl)-3-oxo-3H-spiro[2-benzofuran-1,9'-xanthene]-5-carboxamide binding to recombinant human full-length N-terminal Flag-tagged ATR expressed in HEK293-6E cells co-expressing human full-length STREP-tagged ATRIP preincubated for 10 mins followed by tracer addition and measured after 30 mins by TR-FRET assay; assay type: cell-based
[4] = target: T1, Serine/threonine-protein kinase ATR; test: Inhibition of ATR in human HT-29 cells assessed as reduction in histone H2AX phosphorylation measured after 30 mins by immunofluorescence cytometric assay; assay type: cell-based
Procedure, shortened: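 HT-29 cells were seeded at 12000/point in DMEM/Ham's F12 with 2 mM L-glutamine and 10% FCS and grown 24 h at 37 °C. Compound (1 nM–10 μM final) was added with hydroxyurea (2.5 mM final) for 30 min at 37 °C.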

LoVo = test: Antiproliferative activity against human LoVo cells assessed as reduction in cell viability measured after 4 days by crystal violet staining based assay; assay type: functional; settings: 96 h
HT-29 [5] = test: Antitumor activity against human HT-29 cells xenografted in po dosed mouse administered twice daily; assay type: functional, organism-based
[6] = Efflux ratio of apparent permeability across basolateral to apical side over apical to basolateral side in human Caco2 cells at 2 uM; settings: Caco-2
[7] = Clearance in rat liver microsomes at 1 uM measured after 2 to 60 mins in presence of NADP by LC-MS/MS analysis; assay type: ADME, Microsome
physchem = settings: pH 6.5
[8] = Clearance in Han-Wistar rat hepatocytes at 1 uM measured after 2 to 90 mins by LC-MS/MS analysis; assay type: ADME, cell-based, Hepatocyte
[9] = Volume of distribution at steady state in Wistar rat at 0.3 to 0.5 mg/kg, iv administered as bolus dose by LC-MS/MS analysis; assay type: ADME, organism-based; settings: in vivo, read-out: Vdss
[10] = Lipophilicity, log D of the compound in pH 7.5 MeCN/H2O solution by reversed-phase HPLC analysis
[11] = target: Voltage-gated inwardly rectifying potassium channel KCNH2 (Homo sapiens, UniProt Q12809); test: Inhibition of recombinant human ERG stably expressed in HEK293 cells at -80 mV by whole cell voltage clamp method
[12] = Oral bioavailability in Wistar rat at 0.6 to 1 mg/kg by LC-MS/MS analysis; assay type: ADME, organism-based; settings: in vivo
[13] = Apparent half life in Wistar rat at 0.3 to 0.5 mg/kg, iv administered as bolus dose by LC-MS/MS analysis; assay type: ADME, organism-based; settings: in vivo, read-out: t1/2(app) (converted)
[14] = Clearance in Wistar rat at 0.3 to 0.5 mg/kg, iv administered as bolus dose by LC-MS/MS analysis; assay type: ADME, organism-based; settings: in vivo
[15] = Apparent permeability across apical to basolateral side in human Caco2 cells at 2 uM measured after 2 hrs by LC-MS/MS analysis; settings: Caco-2

T1 sequence (Q13535 whole entry): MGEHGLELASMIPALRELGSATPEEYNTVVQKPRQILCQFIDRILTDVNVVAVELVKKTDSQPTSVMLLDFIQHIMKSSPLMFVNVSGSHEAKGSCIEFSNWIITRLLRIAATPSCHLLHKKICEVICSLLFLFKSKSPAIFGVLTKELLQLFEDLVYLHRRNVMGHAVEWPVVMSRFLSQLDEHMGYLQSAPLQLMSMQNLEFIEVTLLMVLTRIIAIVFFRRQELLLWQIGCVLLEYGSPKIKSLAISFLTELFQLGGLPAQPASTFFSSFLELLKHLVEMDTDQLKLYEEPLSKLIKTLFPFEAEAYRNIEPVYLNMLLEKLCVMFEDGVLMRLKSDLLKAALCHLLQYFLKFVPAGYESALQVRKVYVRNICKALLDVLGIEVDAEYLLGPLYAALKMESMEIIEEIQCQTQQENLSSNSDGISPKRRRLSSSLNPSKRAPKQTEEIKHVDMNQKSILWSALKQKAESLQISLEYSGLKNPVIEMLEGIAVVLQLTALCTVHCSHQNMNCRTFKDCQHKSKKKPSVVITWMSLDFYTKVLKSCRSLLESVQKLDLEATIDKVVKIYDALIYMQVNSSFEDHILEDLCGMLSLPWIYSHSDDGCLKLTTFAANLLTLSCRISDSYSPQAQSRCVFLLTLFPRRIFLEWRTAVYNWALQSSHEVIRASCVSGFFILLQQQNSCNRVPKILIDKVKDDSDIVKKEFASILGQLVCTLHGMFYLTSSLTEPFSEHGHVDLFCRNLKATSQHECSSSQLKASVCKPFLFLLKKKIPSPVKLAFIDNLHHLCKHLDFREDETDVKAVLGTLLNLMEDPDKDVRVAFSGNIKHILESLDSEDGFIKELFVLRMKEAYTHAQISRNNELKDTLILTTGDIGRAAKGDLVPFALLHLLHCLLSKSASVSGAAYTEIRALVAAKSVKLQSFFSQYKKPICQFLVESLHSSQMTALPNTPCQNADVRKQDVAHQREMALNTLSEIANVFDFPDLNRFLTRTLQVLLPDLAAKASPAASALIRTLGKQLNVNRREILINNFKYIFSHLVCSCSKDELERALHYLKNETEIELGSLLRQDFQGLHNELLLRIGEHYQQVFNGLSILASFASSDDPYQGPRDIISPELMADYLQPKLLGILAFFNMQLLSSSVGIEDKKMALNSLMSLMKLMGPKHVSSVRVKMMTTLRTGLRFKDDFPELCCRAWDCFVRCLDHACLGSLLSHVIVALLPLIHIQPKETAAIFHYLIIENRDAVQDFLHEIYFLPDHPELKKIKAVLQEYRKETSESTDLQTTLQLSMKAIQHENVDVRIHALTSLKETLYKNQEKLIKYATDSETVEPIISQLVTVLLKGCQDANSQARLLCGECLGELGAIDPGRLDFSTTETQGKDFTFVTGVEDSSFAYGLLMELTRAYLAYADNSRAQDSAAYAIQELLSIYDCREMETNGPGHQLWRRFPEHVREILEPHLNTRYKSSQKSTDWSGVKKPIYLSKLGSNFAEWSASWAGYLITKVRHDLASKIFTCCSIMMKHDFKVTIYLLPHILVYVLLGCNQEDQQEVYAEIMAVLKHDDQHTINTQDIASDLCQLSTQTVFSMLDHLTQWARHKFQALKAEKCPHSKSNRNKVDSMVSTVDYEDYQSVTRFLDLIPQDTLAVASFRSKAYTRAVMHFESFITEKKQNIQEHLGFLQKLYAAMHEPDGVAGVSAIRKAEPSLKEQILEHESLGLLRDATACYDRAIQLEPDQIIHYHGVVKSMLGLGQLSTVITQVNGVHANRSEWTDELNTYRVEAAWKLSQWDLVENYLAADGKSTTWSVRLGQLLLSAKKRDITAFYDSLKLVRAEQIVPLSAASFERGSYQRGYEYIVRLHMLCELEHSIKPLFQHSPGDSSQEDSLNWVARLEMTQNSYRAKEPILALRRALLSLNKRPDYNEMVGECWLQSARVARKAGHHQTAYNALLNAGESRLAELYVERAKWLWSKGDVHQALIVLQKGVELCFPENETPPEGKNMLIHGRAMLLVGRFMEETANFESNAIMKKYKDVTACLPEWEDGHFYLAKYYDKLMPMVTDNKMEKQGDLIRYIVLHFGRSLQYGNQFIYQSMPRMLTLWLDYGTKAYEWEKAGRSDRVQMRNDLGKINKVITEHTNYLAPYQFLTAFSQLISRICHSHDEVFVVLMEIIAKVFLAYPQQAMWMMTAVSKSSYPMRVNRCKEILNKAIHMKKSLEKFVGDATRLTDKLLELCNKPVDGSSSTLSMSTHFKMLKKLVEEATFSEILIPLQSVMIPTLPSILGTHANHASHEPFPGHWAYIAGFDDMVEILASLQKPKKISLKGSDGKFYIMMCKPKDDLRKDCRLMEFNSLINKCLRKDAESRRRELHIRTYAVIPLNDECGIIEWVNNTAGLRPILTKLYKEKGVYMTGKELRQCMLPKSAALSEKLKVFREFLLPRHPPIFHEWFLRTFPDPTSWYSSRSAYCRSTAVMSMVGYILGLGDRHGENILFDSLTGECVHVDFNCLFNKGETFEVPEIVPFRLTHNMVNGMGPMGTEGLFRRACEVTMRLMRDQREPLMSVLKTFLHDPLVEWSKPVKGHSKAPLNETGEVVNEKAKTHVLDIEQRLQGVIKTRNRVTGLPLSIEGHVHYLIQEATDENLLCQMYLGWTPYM
Chain of Voltage-gated inwardly rectifying potassium channel KCNH2 (Q12809 whole entry): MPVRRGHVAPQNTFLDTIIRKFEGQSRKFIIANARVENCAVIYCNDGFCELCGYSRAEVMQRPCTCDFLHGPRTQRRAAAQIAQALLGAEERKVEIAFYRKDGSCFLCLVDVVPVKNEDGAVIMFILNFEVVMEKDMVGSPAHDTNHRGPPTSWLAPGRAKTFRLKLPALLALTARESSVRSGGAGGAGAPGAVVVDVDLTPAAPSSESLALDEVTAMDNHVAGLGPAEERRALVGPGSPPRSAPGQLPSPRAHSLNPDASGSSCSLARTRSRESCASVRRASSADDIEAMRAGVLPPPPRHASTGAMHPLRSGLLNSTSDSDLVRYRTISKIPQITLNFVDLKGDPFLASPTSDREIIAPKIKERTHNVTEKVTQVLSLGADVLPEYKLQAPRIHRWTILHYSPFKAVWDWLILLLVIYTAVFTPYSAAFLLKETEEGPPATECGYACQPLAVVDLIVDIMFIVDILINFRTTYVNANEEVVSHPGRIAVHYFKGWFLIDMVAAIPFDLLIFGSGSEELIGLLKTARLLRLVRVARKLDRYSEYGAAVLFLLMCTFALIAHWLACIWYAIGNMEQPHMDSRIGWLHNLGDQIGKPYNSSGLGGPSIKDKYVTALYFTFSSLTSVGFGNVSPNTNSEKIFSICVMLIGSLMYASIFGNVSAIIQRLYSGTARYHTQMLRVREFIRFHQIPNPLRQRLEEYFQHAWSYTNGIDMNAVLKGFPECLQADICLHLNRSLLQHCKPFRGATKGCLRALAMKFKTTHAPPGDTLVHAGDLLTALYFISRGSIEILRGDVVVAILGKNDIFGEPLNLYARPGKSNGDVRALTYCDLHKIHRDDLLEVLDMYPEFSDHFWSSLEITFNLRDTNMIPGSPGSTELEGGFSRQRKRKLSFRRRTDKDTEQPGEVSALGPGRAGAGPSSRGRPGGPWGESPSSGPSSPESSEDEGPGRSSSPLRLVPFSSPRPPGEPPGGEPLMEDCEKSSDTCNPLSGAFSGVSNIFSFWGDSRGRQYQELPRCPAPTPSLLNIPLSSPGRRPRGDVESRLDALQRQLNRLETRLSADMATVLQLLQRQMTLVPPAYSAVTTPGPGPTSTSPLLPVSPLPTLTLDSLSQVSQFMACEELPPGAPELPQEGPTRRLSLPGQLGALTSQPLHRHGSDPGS

Row | SMILES | IC50 (HT-29 [1]) [nM] | IC50 [3] [nM] | IC50 [4] [nM] | also measured
1 | C[C@@H]1COCCN1c1cc(N(C)c2ccc(F)cc2)c2ccnc(-c3ccn[nH]3)c2n1 | 381 | 9 | 70 | Ratio IC50 [2]: 42
2 | CC(C)Oc1cc(N2C[C@@H]3C[C@H]2CO3)nc2c(-c3ccn[nH]3)nccc12 |  | 922 |  | 
3 | CC(C)Oc1cc(N2CCOCC2)nc2c(-c3cn[nH]c3)nccc12 |  | 3690 |  | 
4 | C[C@@H]1COCCN1c1cc(C2(S(C)(=O)=O)CC2)c2ccnc(-c3ccn[nH]3)c2n1 | 268 | 15 | 86 | Ratio IC50 [2]: 71
5 | CC(C)Oc1cc(N2CCOCC2)nc2c(-c3cc4ccccc4[nH]3)nccc12 |  | > 20000 |  | 
6 | CC(C)Oc1cc(N2CCOCC2)nc2c(C3CCNC3)nccc12 (stereo not given) |  | > 20000 |  | 
7 | C[C@@H]1COCCN1c1cc(C2CCOCC2)c2ccnc(-c3ccn[nH]3)c2n1 | 292 |  |  | 
8 | CC(C)Oc1cc(N2CCOCC2)nc2c(-c3cccc(=O)[nH]3)nccc12 |  | > 20000 |  | 
9 | CC(C)Oc1cc(N2CCOCC2)nc2c(-c3ccn[nH]3)cccc12 |  | 5050 |  | 
10 | CC(C)Oc1cc(N2CCOC[C@H]2C)nc2c(-c3ccn[nH]3)nccc12 | 929 |  | 154 | Ratio IC50 [2]: 25
11 | CC(C)Oc1cc(N2CCOCC2)nc2c(-c3cccc(C(N)=O)c3)nccc12 |  | 17200 |  | 
12 | CC(C)Oc1cc(N2CCO[C@@H](C)C2)nc2c(-c3ccn[nH]3)nccc12 |  | 1970 |  | 
13 | Cc1cn[nH]c1-c1nccc2c(OC(C)C)cc(N3CCOCC3)nc12 |  | 5640 |  | 
14 | Cc1nc(S(C)(=N)=O)ccc1-c1cc(N2CCOC[C@H]2C)nc2c(-c3ccn[nH]3)nccc12 (stereo not given in full) | 323 | 10 | 266 | Ratio IC50 [2]: 16
15 | Cc1cc(-c2nccc3c(OC(C)C)cc(N4CCOCC4)nc23)n[nH]1 |  | 12700 |  | 
16 | CC(C)Oc1cc(N2CCOCC2)nc2c(-c3cnc[nH]3)nccc12 |  | 3400 |  | 
17 | C[C@@H]1COCCN1c1cc(C(C)(O)C(C)(C)C)c2ccnc(-c3ccn[nH]3)c2n1 (stereo not given in full) | 93 |  |  | 
18 | CC(C)Oc1cc(N2CCOCC2(C)C)nc2c(-c3ccn[nH]3)nccc12 |  | > 20000 |  | 
19 | CC(C)Oc1cc(N2C[C@H]3COC[C@H]3C2)nc2c(-c3ccn[nH]3)nccc12 |  | 9440 |  | 
20 | CS(=O)(=O)c1ccc(-c2cc(N3CCOCC3)nc3c(-c4ccn[nH]4)nccc23)cc1 | 704 |  |  | IC50 (LoVo): 315 nM; Ratio IC50 [2]: 13; Activity (HT-29 [5]): Active
21 | COc1cccc(-c2nccc3c(OC(C)C)cc(N4CCOCC4)nc23)n1 |  | 13200 |  | 
22 | Cc1nccn1-c1cc(N2CCOC[C@H]2C)nc2c(-c3ccn[nH]3)nccc12 | 192 | 25 | 76 | Ratio IC50 [2]: 263
23 | CNC(=O)c1nccc2c(OC(C)C)cc(N3CCOCC3)nc12 |  | > 20000 |  | 

Row | SMILES | IC50 (HT-29 [1]) [nM] | IC50 [3] [nM] | IC50 [4] [nM] | also measured
24 | CC(C)Oc1cc(N2CCOCC2C(F)(F)F)nc2c(-c3ccn[nH]3)nccc12 (stereo not given) |  | 8610 |  | 
25 | CC(C)Oc1cc(N2CCOCC2)nc2c(-c3ccn[nH]3)nccc12 |  |  | 424 | Ratio IC50 [2]: 5
26 | CC(C)Oc1cc(N2CCOCC2)nc2c(-c3cccnc3)nccc12 |  | 18100 |  | 
27 | CC(C)Oc1cc(N2CCOCC2)nc2cnccc12 |  | > 20000 |  | 
28 | CC(C)Oc1cc(N2CC(F)(F)OC(F)(F)C2)nc2c(-c3ccn[nH]3)nccc12 |  | > 20000 |  | 
29 | CC(C)Oc1cc(N2CCOCC2)nc2c(-c3ccc[nH]c3=O)nccc12 |  | > 20000 |  | 
30 | C[C@@H]1COCCN1c1cc(N2CCN(S(C)(=O)=O)CC2)c2ccnc(-c3ccn[nH]3)c2n1 | 233 | 5 | 59 | Ratio IC50 [2]: 44
31 | CC(C)Oc1cc(N2CCOC3CC32)nc2c(-c3ccn[nH]3)nccc12 (stereo not given) |  | 1510 |  | 
32 | COC1(C)CN(c2cc(OC(C)C)c3ccnc(-c4ccn[nH]4)c3n2)C1 |  | > 20000 |  | 
33 | CC(C)Oc1cc(N2C3CCC2COC3)nc2c(-c3ccn[nH]3)nccc12 |  | 310 |  | 
34 | CC(C)Oc1cc(N2CCO[C@H](C)C2)nc2c(-c3ccn[nH]3)nccc12 |  | 1500 |  | 
35 | CCP(=O)(CC)c1cc(N2CCOC[C@H]2C)nc2c(-c3ccn[nH]3)nccc12 | 498 |  | 289 | Ratio IC50 [2]: 61
36 | C[C@@H]1COCCN1c1cc(C#Cc2cccnc2)c2ccnc(-c3ccn[nH]3)c2n1 | 405 | 22 | 227 | Ratio IC50 [2]: 8
37 | CC(C)Oc1cc(N2CCOCC2)nc2c(-c3ccnn3C)nccc12 |  | 12500 |  | 
38 | CCC1COCCN1c1cc(OC(C)C)c2ccnc(-c3ccn[nH]3)c2n1 (stereo not given) |  | 1860 |  | 
39 | CCS(=O)(CC)=Nc1cc(N2CCOC[C@H]2C)nc2c(-c3ccn[nH]3)nccc12 | 168 | 22 | 30 | Ratio IC50 [2]: 217
40 | CC(C)Oc1cc(N2CCOCC2)nc2c(C(N)=O)nccc12 |  | 3300 |  | 
41 | CS(=O)(=O)c1ccc(-c2cc(N3CCOCC3)nc3c(-c4cc[nH]n4)nccc23)cc1 |  |  | 380 | efflux ratio at 2 µM [6]: 2.1; CLH [7]: 11.5 mL/min/kg; solubility at 24 h (physchem): < 1 µg/mL; CLH [8]: 10.7 mL/min/kg; Vd [9]: 2 L/kg; chromatographic logD [10]: 2.1; IC50 [11]: 5800 nM; bioavailability [12]: 14%; half-life [13]: 55.8 min; clearance [14]: 25 mL/min/kg; Papp A→B at 2 h, 2 µM [15]: 10.2 ×10⁻⁶ cm/s
42 | C[C@@H]1COCCN1c1cc(-c2cccnc2F)c2ccnc(-c3ccn[nH]3)c2n1 | 175 | 8 | 44 | Ratio IC50 [2]: 50
43 | C[C@@H]1COCCN1c1cc(-c2cnc3n2CCC3)c2ccnc(-c3ccn[nH]3)c2n1 | 125 |  | 82 | Ratio IC50 [2]: 59
44 | CC(C)Oc1cc(N2CCOCC2)nc2c(-c3nnn[nH]3)nccc12 |  | > 20000 |  | 
45 | CC(C)Oc1cc(N2CCOCC2)nc2c(-c3ccc[nH]3)nccc12 |  |  | > 3000 | 
